Sampled rows, rich in hits. Any-hit rate of the full collection: about 3.4%.
PHOSPHO1 block = inhibitors of human PHOSPHO1 phosphatase; inhibition, % at 13.3 µM; recombinant PHOSPHO1, absorbance phosphatase assay; 290,000 compounds, 1.1% hits; Q8TCT1; AID 1565; in the data active = inhibition above about 60%
RanGTP-Imp inh = disruptors of Ran-importin-beta complex formation – biochemical, FRET, CFP-Ran, YFP-importin-beta, homogeneous, primary screen | cell-free CFP-Ran/YFP-importin-beta FRET ratio | inhibition, % (no concentration beside the values) | 300,000 compounds, 1.1% hits | AID 2216;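 active = more than half of the replicate wells show a fall in the fluorescence ratio signal beyond about 16%, limit read from the data, passing the limit was not always enough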;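 also: 0% = DMSO wells and 100% = Ran loaded with GDP instead of GTP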
Wee1 stabilizer = inhibitors of human Wee1 degradation; HeLa Luc-Wee1K328M stability, luciferase luminescence; 100% = proteasome inhibitor MG132 effect; reporter increase, % at 5 µM; 220,000 compounds, 1.2% hits; AID 1321;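 active = activation above the mean of all tested compounds plus 3 SD, set per screening run, cut at about 8.8% in these data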;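 also: cells exposed to compound for 20 h before luminescence read; 0% = DMSO alone and 100% = MG132 at 30 µM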
Runt-SMMHC FRET = Runt domain-CBFb-SMMHC interaction inhibition; 220,000 compounds, 0.74% hits; Q01196+Q13951; inhibition, % at 20 µM; AID 1434; Cerulean-Runt/Venus-CBFb-SMMHC FRET ratio 530/480, 1 h;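 active = mean inhibition across duplicate retests at 20 µM reaching about 50%, limit read from the data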;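 also: 0% = DMSO wells and 100% = wells with excess untagged CBFb-SMMHC; inhibitors lower the FRET ratio by blocking Runt binding to CBFb-SMMHC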
Target sequence (Q01196 whole entry, looked up, the tested form may be a part): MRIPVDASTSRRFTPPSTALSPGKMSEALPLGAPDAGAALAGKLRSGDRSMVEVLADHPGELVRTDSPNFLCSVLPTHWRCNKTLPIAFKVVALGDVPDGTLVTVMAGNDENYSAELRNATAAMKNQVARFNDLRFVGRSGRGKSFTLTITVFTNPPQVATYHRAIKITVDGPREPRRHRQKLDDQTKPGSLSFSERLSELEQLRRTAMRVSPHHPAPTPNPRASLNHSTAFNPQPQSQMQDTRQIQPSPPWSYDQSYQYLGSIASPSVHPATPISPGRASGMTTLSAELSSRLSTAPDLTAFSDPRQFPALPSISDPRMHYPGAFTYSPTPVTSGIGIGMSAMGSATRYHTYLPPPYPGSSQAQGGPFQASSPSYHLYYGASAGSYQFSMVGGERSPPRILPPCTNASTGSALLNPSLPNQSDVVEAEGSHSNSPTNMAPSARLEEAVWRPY
Target sequence (Q13951 whole entry, looked up, the tested form may be a part): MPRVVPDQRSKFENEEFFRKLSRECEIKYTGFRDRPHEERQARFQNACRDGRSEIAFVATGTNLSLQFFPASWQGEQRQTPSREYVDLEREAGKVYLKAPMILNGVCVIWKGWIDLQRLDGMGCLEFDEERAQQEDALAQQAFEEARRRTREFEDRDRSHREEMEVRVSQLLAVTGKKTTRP
Efa HMGR inh = inhibitors of class II HMG-CoA reductase from Enterococcus faecalis. inhibition, % at 10 µM. 190,000 compounds, 0.41% hits. purified E. faecalis HMGR, NADPH absorbance 340 nm kinetic;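 active = inhibition above a set limit, the median over all tested compounds plus 3 SD, cut at about 9.5% in these data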;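 also: enzyme runs in reverse so mevalonate oxidation gives rising NADPH absorbance; 0% = complete reaction with DMSO and 100% = background rate lacking mevalonate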
Runt-CBFb FRET = inhibitors of human RUNX1 Runt domain binding to CBFb; Cerulean-Runt/Venus-CBFb FRET ratio 530/480, 1 h; inhibition, % at 20 µM; 220,000 compounds, 0.46% hits; AID 1496;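 active = inhibition over about 50% at 20 µM in the single-dose screen, limit read from the data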;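 also: 0% = DMSO wells and 100% = excess unlabeled CBFb competitor control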
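test system = Cerulean-Runt domain fusion protein, energy donor | probe or stimulus = Venus-CBFb binding partner, 100 nM | incubation = two 1 h room-temperature incubations shielded from light | detection = fluorescence energy transfer, 422 nm excitation, 530/480 nm emission | measure = loss of energy transfer signal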
YIC FRET counter = counter-screen for RanGTP-importin-beta inhibitors: YIC FRET probe; 1,000 compounds, 40% hits; AID 435026; Purified YIC probe, intramolecular FRET ratio YFP/CFP; IC50, µM; shares compounds with RanGTP-Imp inh;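 active = fitted half-maximal inhibitory concentration no more than tenfold above the top dose tested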
* marks the source's active call; other numbers are inactive results.

How did CCc1ccc(C2NC(=S)NC3=C2C(=O)N(c2ccccc2OC)C(c2ccc(CC)cc2)N3)cc1 (centres undefined) do in these assays?
PHOSPHO1 block: 2; RanGTP-Imp inh: -1; Wee1 stabilizer: 0; Runt-SMMHC FRET: -1; Efa HMGR inh: -5; Runt-CBFb FRET: -9

Results for CCc1ccc(CNc2ccc3c(c2)ncn3CC)cc1 ?
PHOSPHO1 block: 19; RanGTP-Imp inh: 17*; YIC FRET counter: >50

Results for NC1=NC(c2ccccc2)=NC1(NC(=O)c1ccccc1)C(Cl)Cl (centres undefined) ?
PHOSPHO1 block: 8; RanGTP-Imp inh: -3; Wee1 stabilizer: -2; Runt-SMMHC FRET: -3; Runt-CBFb FRET: 1

How did Cc1ccc(OCC(=O)NCCNC(=O)c2ccc(C)nc2)cc1 do in these assays?
PHOSPHO1 block: 19; RanGTP-Imp inh: 21*; YIC FRET counter: >50

How did O=C(O)Cn1cc(/C=C2/SC(=O)N(CC(=O)N3CCCCCC3)C2=O)c2ccccc21 do in these assays?
PHOSPHO1 block: 22; RanGTP-Imp inh: 17*; Wee1 stabilizer: 4; Runt-SMMHC FRET: 27; Efa HMGR inh: -4; Runt-CBFb FRET: 8; YIC FRET counter: >50

What do the screens show for `Cc1ccc(C(=O)Nn2c(N)c(S(=O)(=O)c3ccc(C)cc3)c3nc4ccccc4nc32)cc1`?
PHOSPHO1 block: 18; RanGTP-Imp inh: -4; Wee1 stabilizer: -1; Runt-SMMHC FRET: 6; Efa HMGR inh: 0; Runt-CBFb FRET: -2

How did CN(Cc1ccco1)S(=O)(=O)c1ccc(CN2C(=O)c3cccnc3C2=O)s1 do in these assays?
PHOSPHO1 block: 22; RanGTP-Imp inh: -1

How did Cc1nn(C(=O)c2ccco2)c(C)c1CN1C(=O)c2ccccc2C1=O do in these assays?
PHOSPHO1 block: -17; RanGTP-Imp inh: 20*; Wee1 stabilizer: 4; Runt-SMMHC FRET: -8; Efa HMGR inh: -1; Runt-CBFb FRET: -1; YIC FRET counter: >50

Results for Cc1ccc(C(=O)NCC(=O)OCCCn2c(=O)[nH]c3ccccc32)cc1 ?
RanGTP-Imp inh: -2

How did CCOC(=O)CC(=O)CSc1nc2ccc(C)cc2cc1C#N do in these assays?
PHOSPHO1 block: -39; Wee1 stabilizer: -2; Runt-SMMHC FRET: -47; Efa HMGR inh: -1; Runt-CBFb FRET: 11

How did N#C/C(=C\N1CCN(Cc2ccc3c(c2)OCO3)CC1)c1nc2ccccc2s1 do in these assays?
PHOSPHO1 block: 7; RanGTP-Imp inh: 20*; Wee1 stabilizer: -1; Runt-SMMHC FRET: 3; Efa HMGR inh: -9; Runt-CBFb FRET: 0; YIC FRET counter: >50

Results for O=c1c2ccccc2[nH]c2ccccc12 ?
PHOSPHO1 block: -4; RanGTP-Imp inh: 19*; Wee1 stabilizer: 4; Runt-SMMHC FRET: 83*; Efa HMGR inh: -8; Runt-CBFb FRET: 120*; YIC FRET counter: 49*

What do the screens show for `NC(=O)c1c(NC(=O)c2ccccc2)sc2c1CCN(Cc1ccccc1)C2`?
PHOSPHO1 block: -9; RanGTP-Imp inh: 8

What do the screens show for `CCOCCCNC(=S)NCCCNc1nc2cc3c(cc2cc1C#N)OCO3`?
PHOSPHO1 block: -14; RanGTP-Imp inh: 56*; Wee1 stabilizer: -1; Runt-SMMHC FRET: 129*; Efa HMGR inh: 4; Runt-CBFb FRET: 20; YIC FRET counter: 13*

Results for N#Cc1cc(NCC2CCCO2)c([N+](=O)[O-])cc1C#N (centres undefined) ?
PHOSPHO1 block: -2; RanGTP-Imp inh: 23*; Wee1 stabilizer: -3; Runt-SMMHC FRET: -1; Efa HMGR inh: -3; Runt-CBFb FRET: 0; YIC FRET counter: >50

What do the screens show for `O=C(O)C1C2CCC(C2)C1C(=O)NCCc1ccc(F)cc1` (centres undefined)?
PHOSPHO1 block: 9; RanGTP-Imp inh: 21*; YIC FRET counter: >50

How did COc1ccc(Cl)cc1C(=O)n1cnc2ccccc21 do in these assays?
PHOSPHO1 block: 14; RanGTP-Imp inh: 0

Results for CCOC(=O)c1c(C)[n+]([O-])c2ccc3c(non3O)c12 ?
PHOSPHO1 block: 16; RanGTP-Imp inh: inconclusive; Wee1 stabilizer: 2; Runt-SMMHC FRET: -6; Efa HMGR inh: 1; Runt-CBFb FRET: -1

Results for COC(=O)c1cccc(N(CC(=O)NC2CCCC2)C(=O)CCC(=O)Nc2cc(C)on2)c1 ?
PHOSPHO1 block: 24; RanGTP-Imp inh: inconclusive

Compound activity: PubChem BioAssay, several laboratories
